Assay results: ChEMBL document CHEMBL2010670, “Discovery of a clinical stage multi-kinase inhibitor sodium (E)-2-{2-methoxy-5-[(2',4',6'-trimethoxystyrylsulfonyl)methyl]phenylamino}acetate (ON 01910.Na): synthesis, structure-activity relationship, and biological activity” (J Med Chem, 2011)

Experiments:
[1] = Cytotoxicity against human Z138C cells after 96 hrs by trypan blue exclusion assay; type: functional, cell-based
How it was run: (§1)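 Cells grown in DMEM or RPMI with 10% FBS and 1 unit/mL penicillin-streptomycin, seeded at 1.0 × 10⁵ cells/mL/well in 6-well dishes; compound added 24 h later at various concentrations. After 96 h of treatment, viable cells counted by trypan blue exclusion in duplicate wells; dose-response end point.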

[2] = Cytotoxicity against human 451LU cells after 96 hrs by trypan blue exclusion assay; type: functional, cell-based
How it was run: (§2)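 Cells grown in DMEM or RPMI with 10% FBS and penicillin-streptomycin, seeded at 1.0 × 10⁵ cells/mL/well in 6-well dishes. Compound added at a range of concentrations 24 h after seeding. Viable cells counted by trypan blue exclusion from duplicate wells after 96 h of exposure; dose-response end point.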

[3] = Cytotoxicity against human WM3211 cells after 96 hrs by trypan blue exclusion assay; type: functional, cell-based; conditions: WM3211, 96 h; how it was run: as §1
DLD-1 = test: Cytotoxicity against human DLD1 cells after 96 hrs by trypan blue exclusion assay; type: functional, cell-based; conditions: DLD-1, 96 h; how it was run: as §2
BT-474 = test: Cytotoxicity against human BT474 cells after 96 hrs by trypan blue exclusion assay; type: functional, cell-based; conditions: BT-474, 96 h; how it was run: as §2
U-266 = test: Cytotoxicity against human U266 cells after 96 hrs by trypan blue exclusion assay; type: functional, cell-based; conditions: U-266, 96 h; how it was run: as §1
HFL1 [4] = test: Induction of apoptosis in human HFL1 cells assessed as PARP1 cleavage at 0.25 to 5 uM after 48 hrs by Western blot analysis; type: cell-based; conditions: hfl1, 48 h
How it was run: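 DU145 or HFL-1 cells plated at 3.0 × 10⁶ per […], treated 24 h later with DMSO or compound for 48 h. Frozen pellets lysed in 1% NP40/PBS with protease inhibitors. Equal protein run on 10% SDS-PAGE, transferred to nitrocellulose, probed with anti-PARP antibody, ECL detection.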

CEM/C2 = test: Cytotoxicity against multidrug-resistant human CEM/C2 cells assessed as cell viability after 96 hrs by trypan blue exclusion; type: functional, cell-based; conditions: CEM/C2, 96 h; how it was run: as §1
CCRF-CEM = test: Cytotoxicity against human CEM cells assessed as cell viability after 96 hrs by trypan blue exclusion; type: functional, cell-based; how it was run: as §2
2008 = test: Cytotoxicity against human 2008 cells assessed as cell viability after 96 hrs by trypan blue exclusion; type: functional, cell-based; conditions: Homo sapiens, 2008, 96 h; how it was run: as §2
[5] = Cytotoxicity against human WM239A cells after 96 hrs by trypan blue exclusion assay; type: functional, cell-based; how it was run: as §1
Bel-7402 = test: Cytotoxicity against human Bel7402 cells after 96 hrs by trypan blue exclusion assay; type: functional, cell-based; conditions: Bel-7402, 96 h; how it was run: as §2
MDA-MB-231 = test: Cytotoxicity against human MDA-MB-231 cells after 96 hrs by trypan blue exclusion assay; type: functional, cell-based; conditions: MDA-MB-231, 96 h; how it was run: as §2
[6] = Cytotoxicity against human PS41 cells after 96 hrs by trypan blue exclusion assay; type: cell-based; conditions: PS41, 96 h; how it was run: as §2
BT-20 = test: Cytotoxicity against human BT20 cells after 96 hrs by trypan blue exclusion assay; type: functional, cell-based; conditions: BT-20, 96 h; how it was run: as §2
[7] = Cytotoxicity against human U87 cells after 96 hrs by trypan blue exclusion assay; type: functional, cell-based, U-87MG ATCC; conditions: U-87 MG; how it was run: as §1
K562 = test: Cytotoxicity against human K562 cells after 96 hrs by trypan blue exclusion assay; type: functional, cell-based; conditions: k562; how it was run: as §2
AGS = test: Cytotoxicity against human AGS cells after 96 hrs by trypan blue exclusion assay; type: functional, cell-based; how it was run: as §2
KB = test: Cytotoxicity against human KB cells after 96 hrs by trypan blue exclusion assay; type: functional, cell-based; how it was run: as §2
U-937 = test: Cytotoxicity against human U937 cells after 96 hrs by trypan blue exclusion assay; type: functional, cell-based; conditions: U-937, 96 h; how it was run: as §1
A549 = test: Cytotoxicity against human A549 cells after 96 hrs by trypan blue exclusion assay; type: functional, cell-based; conditions: A549, 96 h; how it was run: as §2
[8] = Cytotoxicity against human COLO320 cells after 96 hrs by trypan blue exclusion assay; type: functional, cell-based; conditions: COLO 320, 96 h; how it was run: as §2
[9] = Cytotoxicity against multidrug-resistant human 2008/17/4 cells assessed as cell viability after 96 hrs by trypan blue exclusion; type: functional, cell-based; how it was run: as §1
[10] = Cytotoxicity against human DND1A cells after 96 hrs by trypan blue exclusion assay; type: functional, cell-based; how it was run: as §2
HCC70 = test: Cytotoxicity against human HCC70 cells after 96 hrs by trypan blue exclusion assay; type: functional, cell-based; conditions: HCC70, 96 h; how it was run: as §2
COLO 205 = test: Cytotoxicity against human COLO205 cells after 96 hrs by trypan blue exclusion assay; type: functional, cell-based; conditions: COLO 205, 96 h; how it was run: as §2
[11] = Cytotoxicity against human KG1a cells after 96 hrs by trypan blue exclusion assay; type: functional, cell-based; conditions: KG-1a; how it was run: as §2
HUVEC = test: Cytotoxicity against HUVEC after 96 hrs by trypan blue exclusion assay; type: cell-based; conditions: Homo sapiens; how it was run: as §2
HFL1 [12] = test: Cell cycle arrest in human HFL1 cells assessed as accumulation at G1 phase at 0.1 to 1 uM after 24 hrs by propidium iodide staining-based flow cytometric analysis; type: ADME; conditions: hfl1, 24 h
How it was run: (§3)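 DMEM with 10% FBS; 1.0 × 10⁶ cells/dish, treated 24 h after plating and harvested 24 h after treatment. Trypsinized cells were pooled with floating cells, PBS-washed and fixed in ice-cold 70% ethanol for ≥24 h. Cells were stained with propidium iodide plus RNase A for 30 min at 37 °C. DNA content was read by flow cytometry with cell-cycle modelling.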

NCI-H187 = test: Cytotoxicity against human NCI-H187 cells after 96 hrs by trypan blue exclusion assay; type: functional, cell-based; conditions: NCI-H187, 96 h; how it was run: as §2
MCF7 = test: Cytotoxicity against human MCF7 cells after 96 hrs by trypan blue exclusion assay; type: functional, cell-based; conditions: MCF7, 96 h; how it was run: as §2
T47D = test: Cytotoxicity against human T47D cells after 96 hrs by trypan blue exclusion assay; type: functional, cell-based; how it was run: as §1
LP-1 = test: Cytotoxicity against human LP-1 cells after 96 hrs by trypan blue exclusion assay; type: functional, cell-based; conditions: LP-1, 96 h; how it was run: as §2
NCI-H1975 = test: Cytotoxicity against human NCI-H1975 cells after 96 hrs by trypan blue exclusion assay; type: functional, cell-based; conditions: NCI-H1975, 96 h; how it was run: as §2
[13] = Cytotoxicity against human MES-SA cells assessed as cell viability after 96 hrs by trypan blue exclusion; type: functional, cell-based; how it was run: as §2
DU-145 = test: Cytotoxicity against human DU145 cells after 96 hrs by trypan blue exclusion assay; type: functional, cell-based; conditions: du-145; how it was run: as §2
HEL = test: Cytotoxicity against human HEL cells after 96 hrs by trypan blue exclusion assay; type: functional, cell-based; how it was run: as §2
PC-3 = test: Cytotoxicity against human PC3 cells after 96 hrs by trypan blue exclusion assay; type: functional, cell-based; conditions: PC-3, 96 h; how it was run: as §2
[14] = Cytotoxicity against human GRANTA-519 cells after 96 hrs by trypan blue exclusion assay; type: functional, cell-based; conditions: Granta-519, 96 h; how it was run: as §2
MOLT-4 = test: Cytotoxicity against human MOLT4 cells after 96 hrs by trypan blue exclusion assay; type: functional, cell-based; conditions: MOLT-4, 96 h; how it was run: as §2
Raji = test: Cytotoxicity against human Raji cells after 96 hrs by trypan blue exclusion assay; type: functional, cell-based; how it was run: as §1
NCI-H417 = test: Cytotoxicity against human NCI-N417 cells after 96 hrs by trypan blue exclusion assay; type: functional, cell-based; conditions: NCI-H417, 96 h; how it was run: as §2
[15] = Cytotoxicity against human RF1 cells after 96 hrs by trypan blue exclusion assay; type: functional, cell-based; conditions: RF1, 96 h; how it was run: as §1
HFL1 [16] = test: Cell cycle arrest in human HFL1 cells assessed as accumulation of cells in G2/M phase at 0.1 to 1 uM after 24 hrs by propidium iodide staining-based flow cytometric analysis; type: ADME; conditions: hfl1, 24 h; how it was run: as §3
[17] = Cytotoxicity against human NAMALWA cells after 96 hrs by trypan blue exclusion assay; type: functional, cell-based; conditions: NAMALVA; how it was run: as §2

Compound COc1cc(OC)c(/C=C/S(=O)(=O)Cc2ccc(OC)c(NCC(=O)[O-])c2)c(OC)c1.[Na+] [RIGOSERTIB SODIUM] has an IC50 [1] of 75 nM, an IC50 [2] of 25 nM and an IC50 [3] of 75 nM. The IC50 (DLD-1) was 150 nM, the IC50 (BT-474) was 50 nM and the IC50 (U-266) was 25 nM. The Activity (HFL1 [4]) was “Non-toxic”, the IC50 (CEM/C2) was 50 nM and the IC50 (CCRF-CEM) was 100 nM. It also gave an IC50 2008 of 150 nM, an IC50 [5] of 75 nM and an IC50 (Bel-7402) of 100 nM. The IC50 (MDA-MB-231) was 25 nM, the IC50 [6] was greater than 100000 nM and the IC50 (BT-20) was 80 nM. For the same compound, the IC50 [7] was 80 nM, the IC50 (K562) was 15 nM and the IC50 (AGS) was 80 nM. For the same compound, the IC50 (KB) was 70 nM, the IC50 (U-937) was 10 nM and the IC50 (A549) was 90 nM. For the same compound, the IC50 [8] was 60 nM, the IC50 [9] was 100 nM and the IC50 [10] was 75 nM. It also gave an IC50 (HCC70) of 75 nM, an IC50 (COLO 205) of 150 nM and an IC50 [11] of 30 nM. The IC50 (HUVEC) was greater than 100000 nM, the Activity (HFL1 [12]) was “Toxic” and the IC50 (NCI-H187) was 80 nM. For the same compound, the IC50 (MCF7) was 75 nM, the IC50 (T47D) was 170 nM and the IC50 (LP-1) was 30 nM. The IC50 (NCI-H1975) was 90 nM, the IC50 [13] was 100 nM and the IC50 (DU-145) was 100 nM. The IC50 (HEL) was 50 nM, the IC50 (PC-3) was 150 nM and the IC50 [14] was 75 nM. The IC50 (MOLT-4) was 40 nM, the IC50 (Raji) was 75 nM and the IC50 (NCI-H417) was 80 nM. For the same compound, the IC50 [15] was 50 nM, the Activity (HFL1 [16]) was “Toxic” and the IC50 [17] was 75 nM.
